Measurements collected from several papers.
Protocols differ between the studies behind these lines.
Target: Serine/threonine-protein kinase N1 (PKN1, Homo sapiens, UniProt Q16512)

| SMILES | assay | conditions | endpoint | result |
| --- | --- | --- | --- | --- |
| C[C@@]1(Cc2ccc(C#N)cc2)C(=O)N(c2cc(Cl)cc(Cl)c2)c2ncc(C(=O)NC3(c4nc(C5CCC5)no4)CC3)n21 | cell-free assay, competition with immobilised ligand | 1 µM | remaining binding | 100% |
| C=CCn1c(=O)c2cnc(Nc3ccc(N4CCN(C)CC4)cc3)nc2n1-c1cccc(C(C)(C)O)n1 | enzyme activity, inhibitor | 1 µM | activity vs control | 60% |
| O=C(O)[C@H]1[C@H](Cn2nnc3ccccc3c2=O)CC[C@@H]1C(=O)c1ccc(OCCC2CCOCC2)cc1 | cell-free assay, competition with immobilised ligand | 1 µM | remaining binding | 88% |
| CC(=O)c1cnc2ccc(-c3cc(Cl)c(O)c(Cl)c3)nc2c1N[C@H]1CC[C@H](CN(C)C)CC1 | enzyme activity, inhibitor | 1 µM | activity vs control | 0% |
| CCC(=O)N[C@H]1CC[C@@H](C(=O)N(C)c2ccc(-c3nc4ccccc4o3)cc2)C1 | cell-free assay, competition with immobilised ligand | 1 µM | remaining binding | 83% |
| CC(C)(C)c1nc(-c2cccc(NS(=O)(=O)c3c(F)cccc3F)c2F)c(-c2ccnc(N)n2)s1 | enzyme activity, inhibitor, radiometric | 1 µM | remaining activity | 101% |
| CN(C)CCOc1ccc(-c2nc(-c3ccncc3)c(-c3ccc4c(c3)CC/C4=N\O)[nH]2)cc1 | enzyme activity, inhibitor | 1 µM | activity vs control | 95% |
| Cn1c2c(Cl)c(Cl)ccc2c2cc(N)[nH]c(=O)c21 | thermal stability, DSF | 10 µM | ΔTm | 0.6 °C |
| CC(=O)Nc1c(C(C)=O)c(=O)n(C)c2nc(-c3ccc(Cl)cc3Cl)c(-c3ccc(Cl)cc3)cc12 | cell-free assay, competition with immobilised ligand | 1 µM | remaining binding | 92% |
| COc1cc(-c2cc(-c3ccc(N4CCNCC4)cc3)cnc2C)cc(OC)c1OC | enzyme activity, inhibitor | 0.1 µM | inhibition | 10% |
| CC(=O)Nc1cccc(-n2c(=O)n(C3CC3)c(=O)c3c(Nc4ccc(I)cc4F)n(C)c(=O)c(C)c32)c1 | enzyme activity, inhibitor | 1 µM | activity vs control | 97% |
| COc1cc2c(Nc3ccc(Br)cc3F)ncnc2cc1OCC1CCN(C)CC1 | cell-free assay | 0.5 µM | remaining signal | 103% |
| c1ccc(N2CCN(Cc3nc4ccccc4[nH]3)CC2)nc1 | binding, competition with immobilised ligand | 1 µM | remaining binding | 88% |
| CC/C(=N\NC(=O)NCc1cccc(O)c1)c1ccc(O)c(C)c1O | enzyme activity, inhibitor | 0.1 µM | inhibition | 29.1% |
| COc1cc2ncnc(Nc3ccc(Oc4ccccc4)c(C)c3C)c2cc1OC | enzyme activity, inhibitor | 1 µM | inhibition | 4% |
| CNCc1ccccc1-c1csc([C@H](C)Nc2nc(C)nc3cc(OC)c(OC)cc23)c1 | cell-free assay, competition with immobilised ligand | 1 µM | remaining binding | 100% |
| COc1cc2ncn(-c3cc(OCc4ccccc4C(F)(F)F)c(C(N)=O)s3)c2cc1OC | enzyme activity, inhibitor | 1 µM | activity vs control | 56% |
| CNC(=O)Nc1ccc2c(c1)CC[C@@]21OC(=O)N(CC(=O)N(Cc2ccc(F)cc2)[C@@H](C)C(F)(F)F)C1=O | cell-free assay, competition with immobilised ligand | 1 µM | remaining binding | 85% |
| COc1cc2ncnc(Nc3ccc(F)c(Cl)c3)c2cc1NC(=O)/C=C/CN1CCCCC1 | enzyme activity, inhibitor | 1 µM | activity vs control | 87% |
| Oc1ccc(-c2nc(-c3ccncc3)c(-c3ccc(F)cc3)[nH]2)cc1 | cell-free assay | 0.5 µM | remaining signal | 78.9% |
| CC1(C)NC(=O)c2[nH]c3c(Cl)c(Cl)ccc3c2C1C#N (stereo not shown) | thermal stability, DSF | 10 µM | ΔTm | 0.4 °C |
| O=c1c(O)c(-c2ccc(O)c(O)c2)oc2cc(O)cc(O)c12 | enzyme activity, inhibitor | 1 µM | activity vs control | 69% |
